B1: tRNA (parent)
chain: GUUCCGUUGGCGUAAUGGUAACGCGUCUCCCUCCUAAGGAGAAGACUGCGGGUUCGAGUCCCGUACGGAACG

Fewer inactive variants are shown than the library holds. Some results are limits rather than exact numbers.

This passage reports yeast fitness results from the RNAGym collection of RNA variant scans (doi:10.1126/science.aae0568).

Variants of B1 are the subject of the data set. Description: yeast fitness relative to wild type (ratio to wild type); higher = fitter; tRNA-Arg(CCU), competitive growth, 37 C, YPD. The procedure, abridged: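 Variants of the tRNA-Arg(CCU) gene were chemically synthesised with a 3% per-site mutation rate across 69 sites and placed at the native genomic locus in Saccharomyces cerevisiae. Six parallel replicates of the pooled strains were competed in YPD at 37°C for 24 hours, and gene amplicons from the start and end populations were read by 100-nucleotide paired-end sequencing. Darwinian fitness relative to wild type was derived from changes in genotype frequencies. Genotypes required ≥ 100 starting reads, and estimates < 0.5 were set to 0.5.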
Regarding GUUCCGUUGGCGUAAUGGUCCCGCGUCUCCCUCCUAAGGAGAAGACUGCGGGUUCGAGUCACGUACCGAACG [A20C A21C C61A G67C], the yeast fitness is at most 0.5.

On to GUUCCGUUGGCGUAAUGGUAACGUGUCUCCCUCCUAAGGAGAAGACUGCGGGUUCGAGUCACGUACAGAACG [C24U C61A G67A], for which the yeast fitness is at most 0.5.

For GUUCCGUUGGCGAAAUGGUAACGCGUCUCCCUCCUAAGGAGAUGACUGCAGGUGCGAGUCCCGUACGCAACG [U13A A43U G50A U54G G68C], the yeast fitness is at most 0.5.

As to GUUAGGUUGGCGUAAUGGUAACGCGUCUCCCUCCUAAGGAGAAGACUGCGGGUUCGAGUCCCGUAUGGAGCG [C4A C5G C66U A70G], the yeast fitness was at most 0.5.

Consider GUUCCGUUGGCGUAAUGGUAACGUGUCUCCCUCCUAAGGACCAGACUGCGGGUUCGAGUCCCGUACGGAACG [C24U G41C A42C], for which the yeast fitness stood at 0.553.

Turning to GUUCAGUUGGCGUAAAGGUAACGCGUCUCCCUCCUAAGAAGAAGGCUGCAGGUUCGAGUCCCGUACGGAACG [C5A U16A G39A A45G G50A], the yeast fitness was at most 0.5.

On to GUUCCGUUGGCGUAAUGGUAACGCGUCUCCCUCCUAAGGAGAAGACUGCGGGUUCGAGUAACAUACGGAACG [C60A C61A G63A], for which the yeast fitness stood at 0.605.

GUUCCGUUGGCGUAAUGGUGACGCGUCUCCCUCAUAAGGAGAAGACUGCGGGUUCGAAUCCCGUACGGAACG [A20G C34A G58A]: the yeast fitness is 0.622.

As to GUUCCGUUGAAGUAAGGGUAACGCGUCUCCCUCCUAAAGAGUAGACUGCGGGUUCGAGUCCCGUACGGAACG [G10A C11A U16G G38A A42U], the yeast fitness was at most 0.5.

In the case of GGUCCGUUGGCGUAAUGGUAACGCGUCUCCCUCCUGAGGAGAAGACUGCGGGUUCGAGUCCCGUACGGUACG [U2G A36G A69U], the yeast fitness was 0.56.

Consider GUUCCGCUGGCGUAAUGGUAACGCGUCUCCCUCCUAAGGAGAAGACUGCGGGUUCGAGUCCCGUACUGAACG [U7C G67U], for which the yeast fitness amounted to 0.847.

For GUUCCGUUGGCGUAAUGGUAACGCGUCUCCGUCCUAAGGAGAAGACUGCGGGUUCGAGUCCCGUACGGUACG [C31G A69U], the yeast fitness came out at 0.752.

For GUUCCGUAGGGGUAAUGGUAACGCGUCUCCCUCGUAAGGAGAAGACUGCGGGUUCGAGUCCCGUACGGAACG [U8A C11G C34G], the yeast fitness amounted to 0.624.

GUUCUGUUGACGUAAUGGUGACGCGUCUCCCUCCUUAGGAGACGACUGCGGGUUCGAGUCGCGUACGGAACG [C5U G10A A20G A36U A43C C61G]: the yeast fitness was at most 0.5.

For the variant GUUCCGUUGGAGUAAUGGUAACGCGUCUCCUUCCUACGGAGAAGACUGCGGGUUCGAGUCCCGUAUGGAACG [C11A C31U A37C C66U], the yeast fitness was at most 0.5.

Take GUUCCGUUGGAGUGAUGGUAACGCGUCUCCCUCCUAAGGAGACGACUGCGGGUUCGGGCCCCGUACGGAGCG [C11A A14G A43C A57G U59C A70G]: the yeast fitness was found to be 0.542.

Regarding GUUCCGUUGGCGUAAUGGUGACGCGUGUCCCUCCUGAGGAGAAGACUGCGGGUUCGAGUCCCGUACGGAACG [A20G C27G A36G], the yeast fitness amounted to 0.504.

Consider GUUCCGUUGGCGUAAUGGUAACGCGUUUUCCUCCUAAGGAGAAGACUGCGGGUUCGAGUCCUGUACGGAACG [C27U C29U C62U], for which the yeast fitness was 0.578.

As for GUUCGGUUGGCGUAAUGGUAAGGCGUCUCCCUCCUCAGGAGAAGACUGCGGGUUCGAGUCCCGUACGGAACG [C5G C22G A36C], the yeast fitness is at most 0.5.

As to GUUCCAUUGGCGUAAUGGUAGCGCGUCUCCCUCCUAAGGAGAAGACUGUGGGUUCGAGUCCCGUACGGAACG [G6A A21G C49U], the yeast fitness stood at 0.791.

For the variant GUUCCGUUGGCGUAAUGGUAACGCGUCUCCCUCGUAAGGAGAAGACUGCGGGUUUGAGUCCCAUACGGAACG [C34G C55U G63A], the yeast fitness was at most 0.5.

On to GUUCCGUUGGCCUAAUGGUAAUGCGUCUCCCUCCUAAGGAGACGACUGCGGGUUCGAGUCCCGUACGGAACG [G12C C22U A43C], for which the yeast fitness was determined as 0.615.

As for GUUCUGUUGGCGUAAUGGUAACGGGUCUCCCUCCUAAGGAGAAGACUGCGGGAUCGAGUCCCAUACGGAACG [C5U C24G U53A G63A], the yeast fitness is at most 0.5.

For GUUCCGUUGGCGUAAUGGUAACGCGUCUCCUUCCUAAGGAGGAGACUGCGGGUUCGAGUCCUGUACGGCACG [C31U A42G C62U A69C], the yeast fitness came out at 0.542.

For the variant GUUCCGUUGGCGUGAAGGUAACGGGUCUCCCUCCUAAGGAGAAGACUGCGAGUUCGAGUCCCGUACGGAACG [A14G U16A C24G G51A], the yeast fitness came to 0.511.

GUUCCGUUAGGGUAAUGGUAACGGGUCUCCCUCCUAAGGAGUAGACUGCGGGUUCGAGUCCCGUACGGAACG [G9A C11G C24G A42U]: the yeast fitness is at most 0.5.

Regarding GUCCCGUUGGCGUAAUGGUAACGCGUCUCCCUCCUAAGGAGAAGACUGCGGGUUCGAGUCUCGCACGGAACG [U3C C61U U64C], the yeast fitness was determined as 0.72.

With GUUCCGUUGGCGUAAGGGUAACGCGUCUCCCUCCUAAGGAGAAGACUGUGGGUUCCAGUCCCGUACGGAACG [U16G C49U G56C], the yeast fitness is at most 0.5.

As for GUCGCGUGGGCGUAAUGGUAACGCGUCUCCCUCCUAAGGAGGAGACUGCGGGUUCGAGUCCGGUCCGGAACG [U3C C4G U8G A42G C62G A65C], the yeast fitness is at most 0.5.

Consider GUUCCGUUGGCGUAAUGAUAAAGCGUCCCCCUCCUAAGGCGAAGACUGCGGGUUCGAGUCCCGUACGGAACG [G18A C22A U28C A40C], for which the yeast fitness is at most 0.5.

In the case of GUUCCGUUGGCGAAAUGGUAACGCGUCUCCCUCCUGAGGAGAAGACUGCGGGUUCAAGUCCCGUACGGAACG [U13A A36G G56A], the yeast fitness worked out at 0.679.

For GUUCCGUUGGCGUCAUGGUAACGCGUCUCCCUCCUAAGGAGAAGACCGCGGGUUCGAGUCCCGUAUGGAACG [A14C U47C C66U], the yeast fitness is at most 0.5.

As to GUUCCGUUGGCGUACUGGUAACGCGUGUCCCUCCUAAGGAGAAGACUAGGGGUUCGAGUCCCGUACGGAACG [A15C C27G G48A C49G], the yeast fitness was at most 0.5.

As for GUUCCGUUGGCGUGAUGGUAACGCGUCUCCCUCCUAAGGAGAAGACUGCGGCUUCGAGUCCCGUACGGAACG [A14G G52C], the yeast fitness was found to be 0.577.

Take GUUCCGUUGGGGUAAUGGGAACGCGUCUCCCUCCUAAGGAGAAGCCUGCGGGUUCGAGUCCCGUACGGAACG [C11G U19G A45C]: the yeast fitness was at most 0.5.

With GUUCCGUUGGUGAAAUGGUAAGGAGUCUCCCUCCUAAGGAGAAGAGUGCGGGUUUGAGUCCCGUACGGAACG [C11U U13A C22G C24A C46G C55U], the yeast fitness is at most 0.5.

Turning to GCUCCGUUGGAGUAAUGGUAAGGCGUCUCCCUCCUAAGGAGAAGACUGCGGGUCCAAGUCCCGUACGGAACG [U2C C11A C22G U54C G56A], the yeast fitness is at most 0.5.
